# thrombin 1536 = inhibitors of human thrombin; P00734; alpha-thrombin, Boc-VPR-AMC fluorogenic substrate cleavage; inhibition, % at 5 µM; 220,000 tested, 0.26% active; AID 1046;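 active means inhibition at or above 40%; inactive means inhibition below 40%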;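 further: 0% = enzyme with no compound and 100% = wells without enzyme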
#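 Test system: human alpha-thrombin; medium: pH 7.5 Tris-saline with Tween 20; times: reaction at room temperature; signal: AMC fluorescence at 355 nm excitation and 460 nm emission; also added: Boc-VPR-AMC substrate, 15 µM final; dosing: one concentration per compound, 5 µM, with 0.2% DMSO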
# Rce1 inh = yeast Ras-converting enzyme inhibition | calls only | yeast membranes, quenched prenylated peptide cleavage fluorescence | Q03530 | AID 2563 | 290,000 tested, 0.27% active;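 active means fall in fluorescence gain of 50% or more versus controls, with final raw signal at or below 3038400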;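 further: plate controls were neutral control wells for no effect and wells lacking membranes for full effect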
# Target sequence (Q03530 whole entry, looked up): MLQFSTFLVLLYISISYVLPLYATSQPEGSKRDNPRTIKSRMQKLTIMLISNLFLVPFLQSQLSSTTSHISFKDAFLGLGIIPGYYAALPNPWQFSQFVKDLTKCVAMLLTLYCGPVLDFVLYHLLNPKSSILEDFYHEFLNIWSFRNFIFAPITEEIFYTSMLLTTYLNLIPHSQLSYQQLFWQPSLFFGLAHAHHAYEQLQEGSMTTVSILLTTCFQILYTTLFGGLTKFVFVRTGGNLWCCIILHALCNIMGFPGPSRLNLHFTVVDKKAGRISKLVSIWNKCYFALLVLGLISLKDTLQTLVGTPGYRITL
# hK5 inh = kallikrein 5 (human) inhibition | Q9Y337 | recombinant hK5, fluorogenic AMC substrate cleavage | inhibition, % at 5 µM | 210,000 tested, 0.59% active;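 active means inhibition of 40% or more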;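 further: 0% = enzyme controls without compound and 100% = no-enzyme blanks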
# CTSL1 counter = cathepsin L1 inhibition, PFM18AAP counter-screen | recombinant F. hepatica cathepsin L1, Z-Leu-Arg-MCA fluorescence | inhibition, % at 5.96 µM | 300,000 tested, 0.49% active;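 active means inhibition above the mean of all tested compounds plus 3 SD, set per screening campaign, cut at about 17% in these data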;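 further: 0% = plate median of test compound wells and 100% = 1 µM Z-Phe-Ala-diazomethylketone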
# FXIIa inh 1536 = blocks human coagulation factor XIIa protease activity; 220,000 tested, 0.3% active; inhibition, % at 5 µM; P00748; purified FXIIa, Boc-QGR-AMC fluorogenic substrate, 2 h; in the data active means inhibition above about 40%;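 further: 0% = enzyme with no compound and 100% = blank without enzyme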
# FXIa inh 1536 = factor XIa (human) inhibition; P03951; purified FXIa, Boc-Glu-Ala-Arg-AMC fluorogenic substrate; inhibition, % at 5 µM; 220,000 tested, 0.14% active;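 active means inhibition of at least 40%; inactive means inhibition below 40%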;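 further: fluorescence of freed AMC excited at 355 nm; 0% = enzyme without compound and 100% = no enzyme blank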
# * hit, by the source's call; i = inactive; nt = no result given; + = active, no number. Rows were chosen to be rich in hits. Some 1.4% of all compounds tested hit in one or more screens of this group.
SMILES,thrombin 1536,Rce1 inh,hK5 inh,CTSL1 counter,FXIIa inh 1536,FXIa inh 1536
COc1cc(OC)nc(Oc2cc(/C=N/O)ccc2OC)n1,-7,i,15,-2,6,-2
Cc1cc(=O)oc2cc(OCC(=O)N3CCC(C(N)=O)CC3)ccc12,nt,i,nt,2,nt,nt
CCOC(=O)C1=C(O)C(=O)N(Cc2ccccc2)CC1,-1,i,14,-2,9,2
Cc1nc(C(=O)Nc2ccccc2)sc1C(=O)Nc1ccccc1,1,i,0,-2,10,1
O=C(CCl)N1N=C(c2ccco2)CC1c1ccco1 (stereo unspecified),nt,i,nt,13,nt,nt
CC(=O)Nc1c(C(=O)O)[nH]c2ccccc12,4,i,72*,-1,18,7
Cc1ccc(C(=O)Nc2ccc(Cl)cn2)cc1S(=O)(=O)N1CCOCC1,19,i,41*,-1,23,2
C=CCn1c(SCC(=O)N2N=C(c3ccco3)CC2c2ccco2)nnc1-c1ccncc1 (stereo unspecified),-7,i,5,-3,1,-15
Cc1ccc(N2CC(C(=O)N/N=C/c3cccc([N+](=O)[O-])c3)CC2=O)cc1 (stereo unspecified),104*,i,33,4,17,5
CCC1CCc2[nH]nc(C(=O)O)c2C1 (stereo unspecified),1,i,-2,-5,8,-2
O=C(N/N=C/C(Cl)=C\c1ccccc1)c1cnccn1,17,i,56*,6,18,7
CSc1nc(-c2ccccc2)nn1S(=O)(=O)c1ccc(Cl)cc1,1,i,10,1,14,-19
Cn1c(Cl)nc2c1c(=O)n(Cc1cccc(Br)c1)c(=O)n2C,104*,i,34,-3,12,14
CCN(CC)CCN(C(=O)CCS(=O)(=O)c1ccccc1)c1nc2cc(OC)c(OC)cc2s1,nt,i,nt,7,nt,nt
CN(C(=O)CCc1nc(-c2ccccc2F)no1)c1ccccc1,-7,i,-3,37*,6,-5
Cc1nc(=O)c(-c2ccccc2)c(C)n1CC1CCCO1 (stereo unspecified),15,nt,74*,-1,5,0
O=C(CSc1nnc(C2CCCCC2)o1)N1CCCCC1,4,i,19,23*,6,1
COc1ccc(S(=O)(=O)N2CCCOC2CNC(=O)C(=O)NCCCN2CCOCC2)cc1 (stereo unspecified),nt,i,nt,-1,nt,nt
CNC(=O)/C(=C\c1ccco1)NC(=O)c1ccco1,nt,i,nt,2,nt,nt
CCOC(=O)C1CCCN(S(=O)(=O)c2ccc(S(=O)(=O)N3CCCC3)cc2)C1 (stereo unspecified),nt,i,nt,6,nt,nt
O=C(Nc1cccc(-c2cn3ccccc3n2)c1)C1CC1,4,+,-8,2,19,1
O=C(NCCN1CCOCC1)c1ccc2c(c1)N(Cc1ccccc1F)C(=O)c1ccccc1S2(=O)=O,nt,i,nt,18*,nt,nt
O=C(COC(=O)c1cc(=O)c2ccccc2o1)NC1CCCCC1,12,i,19,4,27,42*
Cc1cccc(C)c1OCCNC(=O)OCc1ccccc1,11,nt,-8,0,3,11
COc1ccc(/C=N/NC(=O)CN2CCN(Cc3ccccc3)CC2)cc1Br,-3,i,5,1,7,-5
SMILES,thrombin 1536,Rce1 inh,hK5 inh,CTSL1 counter,FXIIa inh 1536,FXIa inh 1536
CC1(C)CC(=O)c2cnc(NC(=O)Cc3ccc(Cl)cc3)nc2C1,36,i,86*,4,2,1
O=C(COC(=O)c1ccc([N+](=O)[O-])o1)c1ccccc1,-2,i,-10,-5,3,0
O=C(N/C(=C\c1cccc(Br)c1)C(=O)N1CCCCC1)c1ccco1,nt,nt,nt,4,nt,nt
COc1ccccc1NC(=O)Cc1nnc(SCC(=O)Nc2ccccc2F)n1C,21,i,27,-4,15,25
O=C(C1CCCCC1)N1CCC(c2nc3ccccc3[nH]2)CC1,18,i,71*,-6,13,-1
CN1CC(C(=O)O)Cc2c1ccc1ccccc21 (stereo unspecified),-4,+,-11,0,-1,-10
COc1cccc(CN2CCNC(=O)C2CC(=O)NCCn2cccn2)c1OC (stereo unspecified),-13,nt,-4,6,2,-5
Cc1ccccc1NC(=O)Nc1ccccc1Br,47*,i,22,1,16,17

# Assay outcomes from PubChem BioAssay.
